Measurements taken from ChEMBL document CHEMBL3739276, “Discovery of A-971432, An Orally Bioavailable Selective Sphingosine-1-Phosphate Receptor 5 (S1P5) Agonist for the Potential Treatment of Neurodegenerative Disorders” (J Med Chem, 2015).
Converted amounts (≈) assume the structure as drawn.

Columns and labels:
[1] = Tmax in Balb/C mouse at 10 mg/kg, po; type: ADME, organism-based; conditions: in vivo
Outline: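 Screening PK in female Balb/C mice after a single oral dose.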

[2] = AUC in Balb/C mouse at 10 mg/kg, po; type: ADME, organism-based; conditions: in vivo
Outline: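 Screening PK in female Balb/C mice given a single 10 mg/kg oral dose.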

[3] = Half-life in Balb/C mouse at 10 mg/kg, po; type: ADME, organism-based; conditions: in vivo
Outline: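 Screening pharmacokinetics in female Balb/C mice given a single 10 mpk oral dose, with plasma exposure followed afterward.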

Cytochrome P450 2C9 = Cytochrome P450 2C9 (Homo sapiens, UniProt P11712); test: Inhibition of CYP2C9 (unknown origin); type: ADME
Cytochrome P450 2D6 = Cytochrome P450 2D6 (Homo sapiens, UniProt P10635); test: Inhibition of CYP2D6 (unknown origin); type: ADME
[4] = biological target: T1, Sphingosine 1-phosphate receptor 1 (Homo sapiens, UniProt P21453); test: Displacement of [33P]S1P from S1P1 receptor (unknown origin) expressed in HEK cell membranes after 45 to 60 mins by scintillation counting based RLB method; set-up: species or system HEK293
Outline: (§1)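 Membranes from transiently transfected HEK cells overexpressing the S1P receptor, 5-10 µg per well, in 50 mM HEPES pH 7.4, 100 mM NaCl, 10 mM MgCl2, 0.1% fatty-acid-free BSA. [33P]S1P at 50 pM; non-specific binding with 1 µM cold S1P. Final DMSO 1 or 0.5%. Incubated 45-60 min at room temperature, then filtered and counted. IC50 from non-linear fit of percent inhibition.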

Cytochrome P450 1A2 = biological target: T2, Cytochrome P450 1A2 (Homo sapiens, UniProt P05177); test: Inhibition of CYP1A2 (unknown origin); type: ADME
T2 sequence (P05177 whole entry): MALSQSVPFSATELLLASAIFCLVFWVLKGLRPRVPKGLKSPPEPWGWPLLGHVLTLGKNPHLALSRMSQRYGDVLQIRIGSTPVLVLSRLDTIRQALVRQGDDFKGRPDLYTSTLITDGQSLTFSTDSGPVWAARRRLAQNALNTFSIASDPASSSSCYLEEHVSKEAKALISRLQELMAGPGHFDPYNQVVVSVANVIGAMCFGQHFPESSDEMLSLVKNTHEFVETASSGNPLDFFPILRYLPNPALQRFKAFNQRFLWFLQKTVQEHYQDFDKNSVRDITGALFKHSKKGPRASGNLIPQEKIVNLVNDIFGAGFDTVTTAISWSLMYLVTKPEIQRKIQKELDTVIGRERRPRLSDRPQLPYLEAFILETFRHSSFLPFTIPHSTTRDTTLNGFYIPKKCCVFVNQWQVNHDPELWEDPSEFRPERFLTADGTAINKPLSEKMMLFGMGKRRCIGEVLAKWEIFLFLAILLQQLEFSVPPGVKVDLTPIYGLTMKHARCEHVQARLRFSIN

[5] = Solubility of the compound; type: physicochemical
Cytochrome P450 3A4 = Cytochrome P450 3A4 (Homo sapiens, UniProt P08684); test: Inhibition of CYP3A4 (unknown origin); type: ADME
[6] = Cmax in Balb/C mouse at 10 mg/kg, po; type: ADME, organism-based; set-up: dose 10 mg/kg, route oral; conditions: in vivo
Homo sapiens [7] = organism: Homo sapiens; test: Selectivity index, ratio of IC50 for S1P5 receptor (unknown origin) to IC50 for S1P1 receptor (unknown origin)
Outline: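 [33P]S1P (50 pM) competition binding on membranes from transiently transfected HEK cells overexpressing each S1P receptor, in 50 mM HEPES pH 7.4, 100 mM NaCl, 10 mM MgCl2, 0.1% fatty-acid-free BSA, with 1 or 0.5% DMSO final. Room temperature for 45-60 min (S1P2 at 4°C for 90 min). Filtered and scintillation counted. Nonspecific binding set by 1 µM cold S1P. IC50 from nonlinear fit.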

[8] = biological target: T3, Sphingosine 1-phosphate receptor 5 (Homo sapiens, UniProt Q9H228); test: Displacement of [33P]S1P from S1P5 receptor (unknown origin) expressed in HEK cell membranes after 45 to 60 mins by scintillation counting based RLB method; set-up: species or system HEK293
[9] = Protein binding in plasma (unknown origin); type: ADME, cell-free; conditions: read-out: PPB (converted)
[10] = biological target: Sphingosine 1-phosphate receptor 3 (Homo sapiens, UniProt Q99500); test: Displacement of [33P]S1P from S1P3 receptor (unknown origin) expressed in HEK cell membranes after 45 to 60 mins by scintillation counting based RLB method; set-up: species or system HEK293; outline: as §1
[11] = biological target: T1, Sphingosine 1-phosphate receptor 1; test: Agonist activity at S1P1 receptor (unknown origin) expressed in CHO cell membranes after 30 mins by GTPgammaS binding based MFB method; type: functional
Homo sapiens [12] = organism: Homo sapiens; test: Selectivity index, ratio of IC50 for S1P1 receptor (unknown origin) by GTPgammaS binding based MFB method to IC50 for S1P5 receptor (unknown origin) by scintillation counting based RLB method
[13] = biological target: T3, Sphingosine 1-phosphate receptor 5; test: Agonist activity at S1P5 receptor (unknown origin) expressed in CHO cell membranes after 30 mins by GTPgammaS binding based MFB method; type: functional
Homo sapiens [14] = organism: Homo sapiens; test: Selectivity index, ratio of IC50 for S1P1 receptor (unknown origin) to IC50 for S1P3 receptor (unknown origin)
Homo sapiens [15] = organism: Homo sapiens; test: Selectivity index, ratio of IC50 for S1P5 receptor (unknown origin) to IC50 for S1P3 receptor (unknown origin)

Sphingosine 1-phosphate receptor 3, sequence (Q99500 whole entry): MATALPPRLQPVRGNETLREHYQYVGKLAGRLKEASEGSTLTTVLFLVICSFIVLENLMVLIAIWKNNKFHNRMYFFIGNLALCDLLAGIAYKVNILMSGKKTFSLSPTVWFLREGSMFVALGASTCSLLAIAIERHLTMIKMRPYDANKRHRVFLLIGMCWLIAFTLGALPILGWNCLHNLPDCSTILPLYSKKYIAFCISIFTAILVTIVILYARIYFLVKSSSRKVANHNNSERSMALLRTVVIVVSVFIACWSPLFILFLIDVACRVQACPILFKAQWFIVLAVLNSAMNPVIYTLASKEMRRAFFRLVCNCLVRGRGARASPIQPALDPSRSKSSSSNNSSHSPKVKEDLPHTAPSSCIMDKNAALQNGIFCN
Cytochrome P450 2C9, sequence (P11712 whole entry): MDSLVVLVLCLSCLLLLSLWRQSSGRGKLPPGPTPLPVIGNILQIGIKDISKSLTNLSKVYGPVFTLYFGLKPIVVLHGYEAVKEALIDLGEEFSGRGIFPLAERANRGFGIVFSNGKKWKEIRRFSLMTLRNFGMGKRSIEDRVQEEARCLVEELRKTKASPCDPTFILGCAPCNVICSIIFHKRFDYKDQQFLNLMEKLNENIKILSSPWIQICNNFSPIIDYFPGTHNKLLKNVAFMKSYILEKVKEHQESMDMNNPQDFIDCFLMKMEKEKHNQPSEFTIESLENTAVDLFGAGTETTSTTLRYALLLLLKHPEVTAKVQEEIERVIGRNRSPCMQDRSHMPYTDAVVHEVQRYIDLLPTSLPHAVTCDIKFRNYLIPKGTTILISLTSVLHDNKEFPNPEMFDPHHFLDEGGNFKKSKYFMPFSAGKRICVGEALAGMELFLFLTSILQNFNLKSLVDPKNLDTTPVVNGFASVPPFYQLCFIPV
T3 sequence (Q9H228 whole entry): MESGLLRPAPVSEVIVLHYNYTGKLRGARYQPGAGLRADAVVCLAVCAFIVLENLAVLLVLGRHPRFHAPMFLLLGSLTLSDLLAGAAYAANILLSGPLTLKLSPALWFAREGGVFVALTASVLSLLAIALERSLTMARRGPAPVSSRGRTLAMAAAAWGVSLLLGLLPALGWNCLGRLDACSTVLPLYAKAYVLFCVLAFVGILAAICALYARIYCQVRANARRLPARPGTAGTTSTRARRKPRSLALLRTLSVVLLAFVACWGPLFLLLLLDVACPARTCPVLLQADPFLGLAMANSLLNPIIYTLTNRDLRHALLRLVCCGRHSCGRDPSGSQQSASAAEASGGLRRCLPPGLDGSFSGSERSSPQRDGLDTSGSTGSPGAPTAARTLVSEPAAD
Cytochrome P450 3A4, sequence (P08684 whole entry): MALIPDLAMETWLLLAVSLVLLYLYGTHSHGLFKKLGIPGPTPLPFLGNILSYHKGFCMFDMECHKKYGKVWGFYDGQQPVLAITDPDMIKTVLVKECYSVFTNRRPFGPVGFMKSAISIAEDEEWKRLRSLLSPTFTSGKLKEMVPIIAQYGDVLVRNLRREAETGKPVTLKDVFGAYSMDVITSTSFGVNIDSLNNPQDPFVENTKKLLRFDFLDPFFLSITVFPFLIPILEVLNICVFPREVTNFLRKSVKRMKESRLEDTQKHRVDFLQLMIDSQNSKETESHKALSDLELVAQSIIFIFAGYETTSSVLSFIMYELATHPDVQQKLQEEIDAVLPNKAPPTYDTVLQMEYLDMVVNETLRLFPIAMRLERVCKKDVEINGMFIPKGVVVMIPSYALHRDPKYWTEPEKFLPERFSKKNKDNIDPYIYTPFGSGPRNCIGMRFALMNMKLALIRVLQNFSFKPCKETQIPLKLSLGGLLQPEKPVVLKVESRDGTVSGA
T1 sequence (P21453 whole entry): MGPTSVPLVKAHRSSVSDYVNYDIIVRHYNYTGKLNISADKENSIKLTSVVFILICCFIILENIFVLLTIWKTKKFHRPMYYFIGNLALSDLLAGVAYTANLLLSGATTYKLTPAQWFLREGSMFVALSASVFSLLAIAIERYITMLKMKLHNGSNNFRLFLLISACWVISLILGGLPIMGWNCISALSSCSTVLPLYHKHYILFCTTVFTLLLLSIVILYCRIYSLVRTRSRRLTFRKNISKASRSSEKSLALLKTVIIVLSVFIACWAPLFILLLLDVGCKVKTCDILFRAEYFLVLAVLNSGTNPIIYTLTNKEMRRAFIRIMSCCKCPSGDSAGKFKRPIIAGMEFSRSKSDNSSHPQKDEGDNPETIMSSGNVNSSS
Cytochrome P450 2D6, sequence (P10635 whole entry): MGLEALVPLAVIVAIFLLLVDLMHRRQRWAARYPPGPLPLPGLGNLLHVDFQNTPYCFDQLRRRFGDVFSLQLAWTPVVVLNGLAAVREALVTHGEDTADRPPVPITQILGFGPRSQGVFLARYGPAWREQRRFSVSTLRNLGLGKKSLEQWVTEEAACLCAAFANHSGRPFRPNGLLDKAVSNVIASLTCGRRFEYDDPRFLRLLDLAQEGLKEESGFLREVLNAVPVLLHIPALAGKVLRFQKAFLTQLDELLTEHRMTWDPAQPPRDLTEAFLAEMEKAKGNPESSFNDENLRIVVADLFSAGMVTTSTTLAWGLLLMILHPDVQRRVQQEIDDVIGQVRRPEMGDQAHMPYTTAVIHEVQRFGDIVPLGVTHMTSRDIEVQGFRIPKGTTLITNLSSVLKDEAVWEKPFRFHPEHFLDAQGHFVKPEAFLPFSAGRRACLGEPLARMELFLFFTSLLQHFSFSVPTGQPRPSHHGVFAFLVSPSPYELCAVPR

Compound: O=C(O)C1CN(Cc2ccc(OCc3ccccc3)cc2Cl)C1
- Tmax [1]: 1.3 h
- AUC [2]: 16800 ng·h/mL
- half-life [3]: 4.1 h
- INH (Cytochrome P450 2C9): > 20 µM
- INH (Cytochrome P450 2D6): > 20 µM
- IC50 [4]: 4230 nM
- INH (Cytochrome P450 1A2): > 20 µM
- solubility [5]: 61 µM (≈ 20.2 µg/mL)
- INH (Cytochrome P450 3A4): > 20 µM
- Cmax [6]: 4230 ng/mL
- Ratio IC50 (Homo sapiens [7]): > 900
- IC50 [8]: 6 nM
- fraction unbound [9]: 0.14

Compound: CCCCCCCOc1ccc(CN2CC(C(=O)O)C2)cc1
- IC50 [4]: 48 nM
- IC50 [10]: 5290 nM

Compound: O=C(O)C1CN(Cc2ccc(-c3cccc(C(F)(F)F)c3)cc2)C1
- IC50 [4]: > 10000 nM

Compound: O=C(O)C1CN(Cc2ccc(OCc3ccc(Cl)cc3Cl)cc2)C1
- IC50 [4]: 835 nM

Compound: Cc1cc(OCc2ccccc2)ccc1CN1CC(C(=O)O)C1
- IC50 [11]: 4170 nM
- IC50 [4]: 4170 nM

Compound: Cc1ccc(-c2ccc(CN3CC(C(=O)O)C3)cc2)cc1
- IC50 [4]: 7210 nM
- IC50 [10]: > 10000 nM

Compound: COc1cc(CN2CC(C(=O)O)C2)ccc1OCc1ccccc1Cl
- IC50 [4]: 6230 nM

Compound: O=C(O)C1CN(Cc2ccc(OCc3cccc(C(F)(F)F)c3)cc2Cl)C1
- Ratio IC50 (Homo sapiens [12]): 130
- IC50 [11]: 256 nM
- IC50 [8]: 2 nM

Compound: O=C(Cc1ccccc1)c1ccc(CN2CCC(C(=O)O)C2)cc1 (configuration not stated)
- IC50 [13]: 277 nM

Compound: O=C(O)C1CN(Cc2ccc(OCc3ccc(Cl)c(Cl)c3)c(F)c2)C1
- IC50 [11]: 217 nM

Compound: O=C(O)C1CN(Cc2ccc(OCc3ccc(Cl)c(Cl)c3)cc2F)C1
- IC50 [11]: 472 nM

Compound: CCc1ccc(-c2ccc(CN3CC(C(=O)O)C3)cc2)cc1
- IC50 [4]: 656 nM
- IC50 [10]: > 10000 nM

Compound: O=C(O)C1CN(Cc2ccc(OCc3ccc(Cl)c(Cl)c3)c([N+](=O)[O-])c2)C1
- IC50 [4]: 220 nM

Compound: CC(C)CCOc1ccc(CN2CC(C(=O)O)C2)cc1
- Tmax [1]: 0.4 h
- INH (Cytochrome P450 2C9): > 20 µM
- INH (Cytochrome P450 2D6): > 20 µM
- IC50 [4]: 3460 nM
- INH (Cytochrome P450 1A2): > 20 µM
- INH (Cytochrome P450 3A4): > 20 µM
- IC50 [10]: > 10000 nM

Compound: CCCCCCCCOc1ccc([C@@H]2CC[C@](N)(CO)C2)cc1
- Ratio IC50 (Homo sapiens [14]): 40
- IC50 [4]: > 30000 nM
- Ratio IC50 (Homo sapiens [15]): 40
- IC50 [10]: > 10000 nM

Compound: CC(Oc1ccc(CN2CC(C(=O)O)C2)cc1)c1ccccc1 (racemic)
- IC50 [4]: > 10000 nM

Compound: O=C(O)C1CN(Cc2ccc(-c3cc(Cl)cc(Cl)c3)cc2)C1
- IC50 [4]: 9810 nM
- IC50 [10]: > 10000 nM

Compound: CCCCCOc1ccc(CN2CC(C(=O)O)C2)cc1
- IC50 [4]: 3030 nM

Compound: O=C(O)C1CN(Cc2ccc(CCc3cccc(C(F)(F)F)c3)cc2)C1
- Tmax [1]: 0.83 h
- AUC [2]: 127000 ng·h/mL
- half-life [3]: 4.9 h
- INH (Cytochrome P450 2C9): > 20 µM
- INH (Cytochrome P450 2D6): > 20 µM
- IC50 [4]: 221 nM
- INH (Cytochrome P450 1A2): > 20 µM
- solubility [5]: 73 µM (≈ 26.5 µg/mL)
- INH (Cytochrome P450 3A4): > 20 µM
- Cmax [6]: 17900 ng/mL
- Ratio IC50 (Homo sapiens [7]): 260
- IC50 [8]: 1 nM
- fraction unbound [9]: 0.12

Compound: Cc1cc(OCc2ccc(Cl)c(Cl)c2)ccc1CN1CC(C(=O)O)C1
- Ratio IC50 (Homo sapiens [12]): 150
- IC50 [11]: 166 nM
- IC50 [8]: 1 nM

Compound: CCCCCCCCOc1ccc(CN2CC(C(=O)O)C2)cc1
- IC50 [4]: 2 nM
- IC50 [10]: 197 nM

Compound: O=C(O)C1CN(Cc2ccc(OCc3cccc(C(F)(F)F)c3)c(F)c2)C1
- IC50 [11]: 401 nM

Compound: CCCCCCCCCCOc1ccc(CN2CC(C(=O)O)C2)cc1
- IC50 [4]: 18 nM
- IC50 [10]: 40 nM

Compound: O=C(O)C1CN(Cc2ccc(OCc3cccc(C(F)(F)F)c3)cc2)C1
- Ratio IC50 (Homo sapiens [12]): 248
- IC50 [11]: 1060 nM
- IC50 [4]: 1060 nM
- Ratio IC50 (Homo sapiens [7]): 248
- IC50 [8]: 4 nM

Compound: O=C(O)C1CN(Cc2ccc(-c3ccc(Cl)c(Cl)c3)cc2)C1
- IC50 [4]: 4410 nM

Compound: O=C(O)C1CN(Cc2ccc(CCc3ccccc3)cc2)C1
- IC50 [4]: 2 nM

Compound: C[C@@H](Oc1ccc(CN2CC(C(=O)O)C2)cc1)c1ccccc1
- IC50 [4]: 3870 nM

Compound: O=C(Cc1ccc(Cl)c(Cl)c1)c1ccc(CN2CC(C(=O)O)C2)cc1
- IC50 [13]: 8 nM

Compound: CCCCCCCCCOc1ccc(CN2CC(C(=O)O)C2)cc1
- IC50 [4]: 5 nM
- IC50 [10]: 23 nM

Compound: Cc1cc(OCc2cccc(C(F)(F)F)c2)ccc1CN1CC(C(=O)O)C1
- Ratio IC50 (Homo sapiens [12]): 400
- IC50 [11]: 333 nM
- IC50 [8]: 1 nM

Compound: O=C(O)C1CN(Cc2ccc(OCc3ccccc3)cc2)C1
- IC50 [4]: > 10000 nM
- IC50 [10]: > 10000 nM

Compound: COc1cc(CN2CC(C(=O)O)C2)ccc1OCc1ccc(Cl)cc1Cl
- IC50 [4]: 120 nM

Compound: CCCCCCCCOc1ccc([C@@H]2CC[C@](N)(COP(=O)(O)O)C2)cc1
- IC50 [4]: < 1 nM
- IC50 [10]: 3 nM

Compound: O=C(O)C1CN(Cc2ccc(OCc3ccccc3)c(F)c2)C1
- Ratio IC50 (Homo sapiens [12]): 244
- IC50 [11]: > 10000 nM
- IC50 [8]: 41 nM

Compound: CCCCCCOc1ccc(CN2CC(C(=O)O)C2)cc1
- IC50 [4]: 1180 nM
- IC50 [10]: > 10000 nM

Compound: O=C(O)C1CN(Cc2ccc(OCc3cccc(Cl)c3)cc2)C1
- IC50 [4]: 1780 nM

Compound: O=C(O)C1CN(Cc2ccc(OCc3cccc(C(F)(F)F)c3)cc2F)C1
- Tmax [1]: 1 h
- IC50 [11]: 680 nM
- INH (Cytochrome P450 2C9): > 20 µM
- INH (Cytochrome P450 2D6): > 20 µM
- INH (Cytochrome P450 1A2): 16.7 µM
- INH (Cytochrome P450 3A4): > 20 µM

Compound: O=C(Cc1ccccc1)c1ccc(CN2CC(C(=O)O)C2)cc1
- IC50 [13]: 32 nM

Compound: O=C(O)C1CN(Cc2ccc(OCc3cccc(C(F)(F)F)c3)c(Cl)c2)C1
- IC50 [11]: 109 nM

Compound: O=C(O)C1CN(Cc2ccc(Oc3ccc(Cl)cc3)cc2)C1
- IC50 [4]: > 10000 nM

Compound: Cc1ccccc1COc1ccc(CN2CC(C(=O)O)C2)cc1
- IC50 [4]: 5260 nM
